Source: PMC6088348 (ACS Medicinal Chemistry Letters, 2018)

Experiments:
[1] = tested on: tryptase activity in HMC1 cell lysates; assay: Inhibition of cellular tryptase activity assessed in HMC1 cell lysates; format: cell-based, human; details: read-out: IC50 in HMC1 cellular lysates; lysates of inhibitor-treated HMC1 cells
Method in brief: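 Tryptase activity measured in lysates of cultured HMC1 human mast cells. IC50 with SEM from nonlinear regression, Hill slope unconstrained.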

[2] = Stability of the linker moiety in aqueous buffers and plasma; format: physicochemical; details: relative to the initial α-hydroxyacetonyl ether

IC50 [1]	stability under aqueous conditions [2]	SMILES
454 nM	improved stability	NCc1cccc(C2CCN(C(=O)c3cccc(OCC(=O)C4(O)CCC4)c3)CC2)c1 [Compound 1a]
8400 nM		NCc1cccc(C2CCN(C(=O)c3cccc(OCC(O)C4(O)CCC4)c3)CC2)c1 (stereo not shown) [Compound 1b]
314 nM	improved stability	NCc1cccc(C2CCN(C(=O)c3cccc(NC(=O)C(=O)C4(O)CCC4)c3)CC2)c1 [Compound 2a]
113 nM		CC(C)(O)C(=O)C(=O)Nc1cccc(C(=O)N2CCC(c3cccc(CN)c3)CC2)c1 [Compound 3a]
13300 nM		CC(C)(O)C(O)C(=O)Nc1cccc(C(=O)N2CCC(c3cccc(CN)c3)CC2)c1 (stereo not shown) [Compound 3b]
